Measured values as given in PMC3705663 (The Indian Journal of Medical Research, 2013).

Key:
[1] = test system: HIV integrase; details: previous study; cited from earlier work
[2] = test system: HIV-1 NL4.3; assay: Inhibition of HIV infection in CEM-GFP cells-based assay; format: cell-based
Summary of the method: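 CEM-GFP cells (CD4+ T-lymphocytic line, GFP under HIV-1 LTR) were infected with HIV-1 NL4.3 at MOI 0.05. They were then plated at 2.0 × 10^5/well with varying test compound concentrations for up to 8 days. AZT served as positive control and solvents as negative controls. Cell lysates were read for GFP fluorescence (ex 485/em 520 nm). % inhibition was taken versus untreated infected cells, and IC50 was obtained by nonlinear curve fitting.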

[3] = test system: HIV-1 NL4.3; assay: Inhibition of HIV infection in TZM-bl cells-based assay; format: cell-based
Summary of the method: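 TZM-bl cells (HeLa-derived, CD4/CCR5/CXCR4, LTR-driven luciferase) were seeded at 4 × 10^4/well overnight. HIV-1 NL4.3 (MOI 0.05) was pretreated with test compound for 1 h at 37°C, added to cells in duplicate for 4 h, then washed off with cold PBS. Cells were cultured 48 h in fresh medium with compound, lysed by freeze-thaw and read for luciferase. AZT served as positive control. % inhibition was taken versus untreated infected cells; IC50 by nonlinear fit.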

[4] = molecular target: HIV-1 protease (Human immunodeficiency virus type 1 group M subtype B, UniProt P04585); assay: Protease assay; format: biochemical; details: reference control saquinavir 1 μM
Summary of the method: (§1)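 Enzyme inhibition was measured with a commercial kit for each enzyme, following the manufacturer's instructions. Inhibition values are mean ± SEM of three independent experiments.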

[5] = molecular target: HIV-1 integrase (Human immunodeficiency virus type 1 group M subtype B, UniProt P04585); assay: Integrase assay; format: biochemical; details: tested upto 50 μg/ml; positive control sodium azide; data not shown
Summary of the method: as §1

[6] = test system: HIV; details: from other plant sources; cited from earlier work
[7] = molecular target: HIV-1 RT (Human immunodeficiency virus type 1 group M subtype B, UniProt P04585); assay: Reverse transcriptase assay; format: biochemical; details: reference control nevirapine 1 μM
Summary of the method: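 HIV-1 reverse transcriptase inhibition was measured with a commercial RT assay kit following the manufacturer's protocol. Data are mean ± SEM of three independent experiments.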

inhibition of HIV-1 protease activity (in words) ([4]; listed as ellagic acid)	inhibition of HIV-1 protease activity (in words) ([4]; listed as ellagic acid (compound G))	inhibition of HIV-1 integrase activity (in words) [5]	inhibition of HIV-1 RT activity (in words) [7]	Structure (SMILES)	HIV integrase inhibitory activity (in words) [1]	anti-HIV activity (in words) [2]	anti-HIV activity (in words) [3]	anti-HIV activity (in words) [6]
inhibited the HIV-1 protease activity	dose-dependent inhibition	did not show any significant inhibition	–	O=c1oc2c(O)c(O)cc3c(=O)oc4c(O)c(O)cc1c4c23 [Ellagic acid (G), ellagic acid]	shown to have HIV integrase inhibitory activity	consistent anti-HIV activity	consistent anti-HIV activity	reported for their anti-HIV activity
–	–	–	–	C[C@@H]1O[C@@H](OC[C@H]2O[C@@H](Oc3c(-c4ccc(O)c(O)c4)oc4cc(O)cc(O)c4c3=O)[C@H](O)[C@@H](O)[C@@H]2O)[C@H](O)[C@H](O)[C@H]1O [Rutin (E), rutin]	–	did not show any significant anti-HIV activity	did not show any significant anti-HIV activity	–
–	–	did not show any significant inhibition	dose dependent inhibition	O=C(O)c1cc(O)c(O)c(O)c1 [Gallic acid (F), gallic acid]	–	potent anti-HIV activity	potent anti-HIV activity	reported for their anti-HIV activity
